Experimental data from ChEMBL document CHEMBL1142457, “Bisphosphonated fluoroquinolone esters as osteotropic prodrugs for the prevention of osteomyelitis” (Bioorg Med Chem, 2008).
Converted amounts (≈) assume the structure as drawn. The source made the active and inactive calls. The rule behind the calls is not given here.

Key:
Staphylococcus aureus [1] = assay: Protective effect against Staphylococcus aureus ATCC 13709-induced bone infection in CD rat at 10 mg/kg, iv administered as single dose 24 hrs after bacterial challenge; type: functional, organism-based; design: dose 10 mg/kg
Staphylococcus aureus [2] = assay: Protective effect against Staphylococcus aureus ATCC 13709-induced bone infection in CD rat at 10 mg/kg, iv administered as single dose
Staphylococcus aureus [3] = assay: Protective effect against Staphylococcus aureus ATCC 13709-induced bone infection in CD rat at 10 mg/kg, iv administered as single dose 2 days before bacterial challenge; type: functional, organism-based; design: dose 10 mg/kg
How it was run: (§1)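 Female CD rats (57–70 days, n = 5/group) received a single IV bolus in 0.9% saline before infection. Under isoflurane, tibiae were injected with 0.05 ml 5% sodium morrhuate, then S. aureus ATCC 13709 (ca. 5 × 10⁵ CFU/rat). At 24 h, tibiae were milled and cultured quantitatively. Read-out was log CFU/g bone (mean, SD; detection limit 2 log), compared by Dunnett or Kruskal–Wallis.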

Staphylococcus aureus [4] = assay: Antibacterial activity against Staphylococcus aureus ATCC 13709 after 24 hrs by microdilution method; type: functional; conditions: ATCC 13709, 24 h
How it was run: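 Broth microdilution MIC per CLSI M7-A7 against S. aureus ATCC 13709.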

Bone = assay: Binding affinity to bone assessed as drug level bound to cattle bone meal powder by fluorescence assay; type: tissue-based; design: concentration or dose not given beside the values; conditions: Bos taurus; Bone element
How it was run: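 Drug or prodrug was suspended with bone meal powder in PBS and held 1 h at 37 °C to bind, then centrifuged. The pellet was washed three times with PBS, and all supernatants were read by fluorescence (ex/em 280/465 nm). Bound fraction was taken as […] prodrug relative to total input.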

Serum [5] = assay: Stability in 50% human serum assessed as amount of parent drug released from cattle bone meal powder over 24 hrs; type: ADME, cell-free
How it was run: (§2)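 Washed bone-powder-bound prodrug was resuspended in PBS or 50% (v/v in PBS) human or rat serum and kept 24 h at 37 °C. The supernatant was extracted with 5 volumes of methanol, centrifuged, dried, redissolved in PBS and read by fluorescence. Release was derived from the difference between bound prodrug and regenerated drug. Identity was checked by CLSI MIC.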

[6] = Stability in phosphate buffer saline assessed as amount of parent drug released from cattle bone meal powder over 24 hrs; type: ADME; how it was run: as §2
Serum [7] = assay: Stability in 50% rat serum assessed as amount of parent drug released from cattle bone meal powder over 24 hrs; type: ADME, cell-free; how it was run: as §2
Staphylococcus aureus [8] = assay: Protective effect against Staphylococcus aureus ATCC 13709-induced bone infection in CD rat at 17.3 mg/kg, iv administered as single dose 2 days before bacterial challenge; type: functional, organism-based; design: dose 17.3 mg/kg; how it was run: as §1
Staphylococcus aureus [9] = assay: Protective effect against Staphylococcus aureus ATCC 13709-induced bone infection in CD rat at 15.8 mg/kg, iv administered as single dose 2 days before bacterial challenge; type: functional, organism-based; design: dose 15.8 mg/kg; how it was run: as §1

Compound	MIC (Staphylococcus aureus [4])	Activity (Bone)	Activity (Serum [5])	Activity [6]	Activity (Serum [7])	Activity (Staphylococcus aureus [1])	Activity (Staphylococcus aureus [2])	Activity (Staphylococcus aureus [3])	Activity (Staphylococcus aureus [8])	Activity (Staphylococcus aureus [9])
COc1c(N2C[C@@H]3CCCN[C@@H]3C2)c(F)cc2c(=O)c(C(=O)O)cn(C3CC3)c12 [MOXIFLOXACIN]	0.03 µg/mL (≈ 0.0747 µM)					inactive	inactive	inactive		
COc1c(N2C[C@@H]3CCCN[C@@H]3C2)c(F)cc2c(=O)c(C(=O)OCCCC(P(=O)(O)O)P(=O)(O)O)cn(C3CC3)c12	> 4 µg/mL	93.8%								
COc1c(N2CCNC(C)C2)c(F)cc2c(=O)c(C(=O)OCC(=O)NCCCC[C@@H](NC(=O)COC(=O)c3cn(C4CC4)c4c(OC)c(N5CCNC(C)C5)c(F)cc4c3=O)C(=O)NC(P(=O)(O)O)P(=O)(O)O)cn(C3CC3)c12 (some centres undefined)	> 4 µg/mL	92.8%	0.4%	0.2%	0.4%					
COc1c(N2C[C@@H]3CCCN[C@@H]3C2)c(F)cc2c(=O)c(C(=O)SCC(=O)NC(P(=O)(O)O)P(=O)(O)O)cn(C3CC3)c12	> 4 µg/mL	99%	0.5%	0.3%	0.4%					
COc1c(N2CCNC(C)C2)c(F)cc2c(=O)c(C(=O)SCCCC(P(=O)(O)O)P(=O)(O)O)cn(C3CC3)c12 (centres undefined)	> 4 µg/mL	98.7%	0.1%	0.1%	0.1%					
COc1c(N2CCNC(C)C2)c(F)cc2c(=O)c(C(=O)O)cn(C3CC3)c12 (centres undefined) [GATIFLOXACIN]	0.06 µg/mL (≈ 0.16 µM)						inactive	inactive		

More lines, main results first:

MIC (Staphylococcus aureus [4])	Activity (Bone)	Activity (Serum [5])	Activity [6]	Activity (Serum [7])	Compound	Activity (Staphylococcus aureus [1])	Activity (Staphylococcus aureus [2])	Activity (Staphylococcus aureus [3])	Activity (Staphylococcus aureus [8])	Activity (Staphylococcus aureus [9])
> 4 µg/mL	88.9%	0.7%	0.5%	0.6%	COc1c(N2CCNC(C)C2)c(F)cc2c(=O)c(C(=O)OCC(=O)Nc3ccc(CC(P(=O)(O)O)P(=O)(O)O)cc3)cn(C3CC3)c12 (centres undefined)					
> 4 µg/mL	79.2%	0.1%	0.2%	0.1%	COc1c(N2CCNC(C)C2)c(F)cc2c(=O)c(C(=O)Oc3ccc(C(P(=O)(O)O)P(=O)(O)O)cc3)cn(C3CC3)c12 (centres undefined)					
> 4 µg/mL	92.7%		0.01%		COc1c(N2C[C@@H]3CCCN[C@@H]3C2)c(F)cc2c(=O)c(C(=O)OCCCCC(P(=O)(O)O)P(=O)(O)O)cn(C3CC3)c12					
> 4 µg/mL	97.3%	0.8%	0.3%	0.7%	COc1c(N2C[C@@H]3CCCN[C@@H]3C2)c(F)cc2c(=O)c(C(=O)OCC(=O)N(C)C(P(=O)(O)O)P(=O)(O)O)cn(C3CC3)c12					
> 4 µg/mL	97.2%	1.2%	0.6%	1.3%	COc1c(N2C[C@@H]3CCCN[C@@H]3C2)c(F)cc2c(=O)c(C(=O)OCC(=O)Nc3ccc(CC(P(=O)(O)O)P(=O)(O)O)cc3)cn(C3CC3)c12					
> 4 µg/mL	90.4%	0.6%	1.1%	0.9%	COc1c(N2CCNC(C)C2)c(F)cc2c(=O)c(C(=O)OCC(=O)N(C)C(P(=O)(O)O)P(=O)(O)O)cn(C3CC3)c12 (centres undefined)					
> 4 µg/mL	91%	1.6%	2.7%	1.3%	COc1c(N2CCNC(C)C2)c(F)cc2c(=O)c(C(=O)OCC(=O)NC(P(=O)(O)O)P(=O)(O)O)cn(C3CC3)c12 (centres undefined)				Active	
> 4 µg/mL	98.7%	1.4%	1.2%	1.4%	COc1c(N2C[C@@H]3CCCN[C@@H]3C2)c(F)cc2c(=O)c(C(=O)OCC(=O)NC(P(=O)(O)O)P(=O)(O)O)cn(C3CC3)c12					Active
> 4 µg/mL	99.9%	0.1%	0.04%	0.1%	COc1c(N2C[C@@H]3CCCN[C@@H]3C2)c(F)cc2c(=O)c(C(=O)SCCCC(P(=O)(O)O)P(=O)(O)O)cn(C3CC3)c12					
